{"source": "ChEMBL document CHEMBL4354800", "about": "“Amphiphilic nebramine-based hybrids Rescue legacy antibiotics from intrinsic resistance in multidrug-resistant Gram-negative bacilli” (Eur J Med Chem, 2019)", "key": {"Pseudomonas aeruginosa [1]": {"test_system": "Pseudomonas aeruginosa", "assay": "Potentiation of minocycline-induced antibacterial activity against MDR/XDR Pseudomonas aeruginosa isolate PA260-97103 harboring GyrA T83I mutant assessed as fold reduction in minocycline MIC at 9 uM incubated for 18 hrs by broth microdilution method", "assay_type": "functional"}, "Pseudomonas aeruginosa [2]": {"test_system": "Pseudomonas aeruginosa", "assay": "Potentiation of moxifloxacin-induced antibacterial activity against MDR/XDR Pseudomonas aeruginosa isolate 101243 devoid of GyrA T83I mutant assessed as fold reduction in moxifloxacin MIC at 9 uM incubated for 18 hrs by broth microdilution method", "assay_type": "functional", "method_in_brief": "(§1)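 CLSI broth microdilution. Overnight cultures were set to 0.5 McFarland in saline, diluted 1:50 in Mueller-Hinton broth to a final 5 × 10^5 CFU/mL, and incubated 18 h at 37 °C against 2-fold antibiotic dilutions. A fixed adjuvant level was present throughout. MIC = lowest concentration with no visible turbidity, confirmed at 590 nm. Potentiation = fold drop in antibiotic MIC versus antibiotic alone.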"}, "Klebsiella pneumoniae": {"test_system": "Klebsiella pneumoniae", "assay": "Synergistic antibacterial activity against Klebsiella pneumoniae 113254 assessed as fractional inhibitory concentration index in presence of rifampicin incubated for 18 hrs by broth dilution method", "assay_type": "functional", "method_in_brief": "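Checkerboard titration of the adjuvant against the antibiotic, run under the CLSI microdilution conditions (MHB, 5 × 10^5 CFU/mL, 18 h, 37 °C). Each agent's FIC is its MIC in combination divided by its MIC alone; FICI is the sum of the two FICs. FICI ≤0.5 was read as synergy, >0.5–4.0 as no interaction, and >4.0 as antagonism.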"}, "Escherichia coli": {"test_system": "Escherichia coli", "assay": "Potentiation of rifampicin-induced antibacterial activity against Escherichia coli 94474 assessed as fold reduction in rifampicin MIC at 4.1 uM incubated for 18 hrs by broth dilution method", "assay_type": "functional", "method_in_brief": "as §1"}, "Acinetobacter baumannii [3]": {"test_system": "Acinetobacter baumannii", "assay": "Synergistic antibacterial activity against multidrug-resistant Acinetobacter baumannii AB92247 assessed as fractional inhibitory concentration index in presence of rifampicin incubated for 18 hrs by broth dilution method", "assay_type": "functional"}, "Acinetobacter baumannii [4]": {"test_system": "Acinetobacter baumannii", "assay": "Potentiation of rifampicin-induced antibacterial activity against multidrug-resistant Acinetobacter baumannii AB110193 assessed as fold reduction in rifampicin MIC at 4.1 uM incubated for 18 hrs by broth dilution method", "assay_type": "functional", "method_in_brief": "as §1"}, "Pseudomonas aeruginosa [5]": {"test_system": "Pseudomonas aeruginosa", "assay": "Antimicrobial activity against XDR Pseudomonas aeruginosa isolate PA264 infected in Galleria mellonella larvae assessed as increase in survival rate co-administered with rifampicin at 2 hrs post-inoculation measured every 6 hrs for upto 24 hrs", "assay_type": "functional, organism-based", "method_in_brief": "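G. mellonella larvae each received an injection of about 5 CFU of PA264 (culture adjusted to 0.5 McFarland, then diluted in PBS to 5 × 10^2 CFU/mL) and were held 2 h at 37 °C. A single injection followed: rifampicin plus adjuvant at 25+25, 50+50 or 75+75 mg/kg, or PBS. Larvae were kept at 37 °C and scored every 6 h up to 24 h; no response to touch counted as dead. Total n=30 per group; Kaplan-Meier analysis.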"}, "Pseudomonas aeruginosa [6]": {"test_system": "Pseudomonas aeruginosa", "assay": "Potentiation of rifampicin-induced antibacterial activity against MDR/XDR Pseudomonas aeruginosa isolate PA262-101856 harboring GyrA T83I mutant assessed as fold reduction in rifampicin MIC at 7.5 uM incubated for 18 hrs by broth microdilution method", "assay_type": "functional", "method_in_brief": "as §1"}, "Pseudomonas aeruginosa [7]": {"test_system": "Pseudomonas aeruginosa", "assay": "Potentiation of rifampicin-induced antimicrobial activity against MDR/XDR Pseudomonas aeruginosa isolate 101243 devoid of GyrA Thr83Ile mutant assessed as rifampicin MIC80 incubated for 18 hrs by broth microdilution method (reference value: 16 microg/ml)", "assay_type": "functional", "conditions": "isolate 101243, 18 h"}, "Pseudomonas aeruginosa [8]": {"test_system": "Pseudomonas aeruginosa", "assay": "Potentiation of rifampicin-induced antimicrobial activity against MDR/XDR Pseudomonas aeruginosa isolate PA264-104354 harboring GyrA Thr83Ile mutant assessed as rifampicin MIC80 incubated for 18 hrs by broth microdilution method (reference value: 16 microg/ml)", "assay_type": "functional", "conditions": "isolate PA264-104354, 18 h"}, "Pseudomonas aeruginosa [9]": {"test_system": "Pseudomonas aeruginosa", "assay": "Potentiation of rifampicin-induced antimicrobial activity against MDR/XDR Pseudomonas aeruginosa isolate 100036 harboring GyrA Thr83Ile mutant assessed as rifampicin MIC50 incubated for 18 hrs by broth microdilution method (reference value: 8 microg/ml)", "assay_type": "functional", "conditions": "isolate 100036, 18 h"}, "Pseudomonas aeruginosa [10]": {"test_system": "Pseudomonas aeruginosa", "assay": "Potentiation of rifampicin-induced antibacterial activity against wild type Pseudomonas aeruginosa PAO1 assessed as fold reduction in rifampicin MIC at 7.5 uM incubated for 18 hrs by broth microdilution method", "assay_type": "functional", "method_in_brief": "as §1"}, "Pseudomonas aeruginosa [11]": {"test_system": "Pseudomonas aeruginosa", "assay": "Potentiation of rifampicin-induced antimicrobial activity against MDR/XDR Pseudomonas aeruginosa isolate PA260-97103 harboring GyrA Thr83Ile mutant assessed as rifampicin MIC80 incubated for 18 hrs by broth microdilution method (reference value: 16 microg/ml)", "assay_type": "functional", "conditions": "isolate PA260-97103, 18 h"}, "Pseudomonas aeruginosa [12]": {"test_system": "Pseudomonas aeruginosa", "assay": "Potentiation of moxifloxacin-induced antibacterial activity against MDR/XDR Pseudomonas aeruginosa isolate 100036 harboring GyrA T83I mutant assessed as fold reduction in moxifloxacin MIC at 7.5 uM incubated for 18 hrs by broth microdilution method", "assay_type": "functional", "method_in_brief": "as §1"}, "Pseudomonas aeruginosa [13]": {"test_system": "Pseudomonas aeruginosa", "assay": "Potentiation of minocycline-induced antimicrobial activity against MDR/XDR Pseudomonas aeruginosa isolate PA260-97103 harboring GyrA Thr83Ile mutant assessed as minocycline MIC80 incubated for 18 hrs by broth microdilution method (reference value: 32 microg/ml)", "assay_type": "functional", "conditions": "isolate PA260-97103, 18 h"}, "Enterobacter cloacae": {"test_system": "Enterobacter cloacae", "assay": "Potentiation of rifampicin-induced antibacterial activity against Enterobacter cloacae 117029 assessed as fold reduction in rifampicin MIC at 7.5 uM incubated for 18 hrs by broth dilution method", "assay_type": "functional", "method_in_brief": "(§2)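 Antibiotic MIC determined by CLSI broth microdilution (MHB, 5 × 10^5 CFU/mL, 18 h, 37 °C), once alone and once with a fixed concentration of the adjuvant. Potentiation is the ratio of the antibiotic MIC alone to its MIC in the presence of the adjuvant.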"}, "Pseudomonas aeruginosa [14]": {"test_system": "Pseudomonas aeruginosa", "assay": "Potentiation of moxifloxacin-induced antibacterial activity against MDR/XDR Pseudomonas aeruginosa isolate 101885 harboring GyrA T83I mutant assessed as fold reduction in moxifloxacin MIC at 7.5 uM incubated for 18 hrs by broth microdilution method", "assay_type": "functional", "method_in_brief": "as §1"}, "Pseudomonas aeruginosa [15]": {"test_system": "Pseudomonas aeruginosa", "assay": "Potentiation of minocycline-induced antimicrobial activity against MDR/XDR Pseudomonas aeruginosa isolate 91433 devoid of GyrA Thr83Ile mutant assessed as minocycline MIC50 incubated for 18 hrs by broth microdilution method (reference value: 16 microg/ml)", "assay_type": "functional", "conditions": "isolate 91433, 18 h"}, "Pseudomonas aeruginosa [16]": {"test_system": "Pseudomonas aeruginosa", "assay": "Potentiation of rifampicin-induced antimicrobial activity against MDR/XDR Pseudomonas aeruginosa isolate 91433 devoid of GyrA Thr83Ile mutant assessed as rifampicin MIC80 incubated for 18 hrs by broth microdilution method (reference value: 16 microg/ml)", "assay_type": "functional", "conditions": "isolate 91433, 18 h"}, "Pseudomonas aeruginosa [17]": {"test_system": "Pseudomonas aeruginosa", "assay": "Potentiation of minocycline-induced bactericidal activity in Pseudomonas aeruginosa PAO1 at 0.5 times MIC incubated for 24 hrs in presence of 4 ug/ml minocycline by time kill curve assay relative to control", "assay_type": "functional", "method_in_brief": "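Time-kill. An overnight PAO1 culture was adjusted to 0.5 McFarland in saline and diluted 1:50 in LB. Cells were exposed to the adjuvant at ½× MIC plus fixed minocycline for 24 h at 37 °C. Aliquots taken at intervals were serially diluted in PBS and plated on LB agar; colonies were counted after 20 h at 37 °C. Controls were untreated cells and colistin at 4× MIC.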"}, "Pseudomonas aeruginosa [18]": {"test_system": "Pseudomonas aeruginosa", "assay": "Potentiation of minocycline-induced antibacterial activity against wild type Pseudomonas aeruginosa PAO1 assessed as fold reduction in minocycline MIC at 7.5 uM incubated for 18 hrs by broth microdilution method", "assay_type": "functional", "method_in_brief": "as §2"}}}
{"smiles": "Cl.Cl.Cl.Cl.Cl.Cl.NC[C@H]1O[C@H](O[C@H]2[C@H](OCCCCCCCCCCN3CCN(Cc4cccc5ccccc45)CC3)[C@@H](O)[C@H](N)C[C@@H]2N)[C@H](N)C[C@@H]1O", "values": [{"measurement": "fold change (FC)", "setting": "Pseudomonas aeruginosa [1]", "result": 64}, {"measurement": "fold change (FC)", "setting": "Pseudomonas aeruginosa [2]", "result": 8}]}
{"smiles": "Cl.Cl.Cl.Cl.Cl.NC[C@H]1O[C@H](O[C@H]2[C@H](OCCCCCCCCCCCCN3CCN(c4cc5c(cc4F)c(=O)c(C(=O)O)cn5C4CC4)CC3)[C@@H](O)[C@H](N)C[C@@H]2N)[C@H](N)C[C@@H]1O", "values": [{"measurement": "fractional inhibitory concentration index (FICI)", "setting": "Klebsiella pneumoniae", "result": 0.047}, {"measurement": "fold change (FC)", "setting": "Escherichia coli", "result": 256}, {"measurement": "fractional inhibitory concentration index (FICI)", "setting": "Acinetobacter baumannii [3]", "result": 0.039}, {"measurement": "fold change (FC)", "setting": "Acinetobacter baumannii [4]", "result": 64}, {"measurement": "Activity", "setting": "Pseudomonas aeruginosa [5]", "result": "Dose-dependent effect"}]}
{"smiles": "COc1c(N2C[C@@H]3CCCN(CCCCCCCCCCCCO[C@@H]4[C@@H](O)[C@H](N)C[C@H](N)[C@H]4O[C@H]4O[C@H](CN)[C@@H](O)C[C@H]4N)[C@@H]3C2)c(F)cc2c(=O)c(C(=O)O)cn(C3CC3)c12.Cl.Cl.Cl.Cl.Cl", "values": [{"measurement": "fold change (FC)", "setting": "Pseudomonas aeruginosa [6]", "result": 512}, {"measurement": "MIC80", "setting": "Pseudomonas aeruginosa [7]", "result": 0.13, "unit": "µg/mL"}, {"measurement": "MIC80", "setting": "Pseudomonas aeruginosa [8]", "result": 0.13, "unit": "µg/mL"}, {"measurement": "MIC50", "setting": "Pseudomonas aeruginosa [9]", "result": 0.06, "unit": "µg/mL"}, {"measurement": "fold change (FC)", "setting": "Pseudomonas aeruginosa [10]", "result": ">=256"}, {"measurement": "MIC80", "setting": "Pseudomonas aeruginosa [11]", "result": 0.13, "unit": "µg/mL"}, {"measurement": "fold change (FC)", "setting": "Pseudomonas aeruginosa [12]", "result": 16}, {"measurement": "MIC80", "setting": "Pseudomonas aeruginosa [13]", "result": 1, "unit": "µg/mL"}, {"measurement": "fold change (FC)", "setting": "Enterobacter cloacae", "result": ">=128"}, {"measurement": "fold change (FC)", "setting": "Pseudomonas aeruginosa [14]", "result": 4}, {"measurement": "MIC50", "setting": "Pseudomonas aeruginosa [15]", "result": 0.5, "unit": "µg/mL"}, {"measurement": "MIC80", "setting": "Pseudomonas aeruginosa [16]", "result": 0.13, "unit": "µg/mL"}, {"measurement": "Activity", "setting": "Pseudomonas aeruginosa [17]", "result": 100, "unit": "%"}, {"measurement": "fold change (FC)", "setting": "Pseudomonas aeruginosa [18]", "result": 8}]}
